Reference: ChEMBL document CHEMBL1134488, “Potent reversible inhibitors of the protein tyrosine phosphatase CD45” (J Med Chem, 2001)
Where a SMILES comes first, the peptide text is derived from it. The star is where a group is joined. Phenanthrenequinone2carbonyl = O=C1C(=O)c2cc(C(=O)*)ccc2-c2ccccc21; X1 = O=C1C(=O)c2cc(N*)ccc2-c2ccccc21

Experiments:
[1] = target: T1, Receptor-type tyrosine-protein phosphatase C (Homo sapiens, UniProt P08575); assay: In vitro inhibitory activity against the cytosolic portion of CD45 protein-tyrosine phosphatase using pNPP as the substrate
T1 sequence (P08575 whole entry): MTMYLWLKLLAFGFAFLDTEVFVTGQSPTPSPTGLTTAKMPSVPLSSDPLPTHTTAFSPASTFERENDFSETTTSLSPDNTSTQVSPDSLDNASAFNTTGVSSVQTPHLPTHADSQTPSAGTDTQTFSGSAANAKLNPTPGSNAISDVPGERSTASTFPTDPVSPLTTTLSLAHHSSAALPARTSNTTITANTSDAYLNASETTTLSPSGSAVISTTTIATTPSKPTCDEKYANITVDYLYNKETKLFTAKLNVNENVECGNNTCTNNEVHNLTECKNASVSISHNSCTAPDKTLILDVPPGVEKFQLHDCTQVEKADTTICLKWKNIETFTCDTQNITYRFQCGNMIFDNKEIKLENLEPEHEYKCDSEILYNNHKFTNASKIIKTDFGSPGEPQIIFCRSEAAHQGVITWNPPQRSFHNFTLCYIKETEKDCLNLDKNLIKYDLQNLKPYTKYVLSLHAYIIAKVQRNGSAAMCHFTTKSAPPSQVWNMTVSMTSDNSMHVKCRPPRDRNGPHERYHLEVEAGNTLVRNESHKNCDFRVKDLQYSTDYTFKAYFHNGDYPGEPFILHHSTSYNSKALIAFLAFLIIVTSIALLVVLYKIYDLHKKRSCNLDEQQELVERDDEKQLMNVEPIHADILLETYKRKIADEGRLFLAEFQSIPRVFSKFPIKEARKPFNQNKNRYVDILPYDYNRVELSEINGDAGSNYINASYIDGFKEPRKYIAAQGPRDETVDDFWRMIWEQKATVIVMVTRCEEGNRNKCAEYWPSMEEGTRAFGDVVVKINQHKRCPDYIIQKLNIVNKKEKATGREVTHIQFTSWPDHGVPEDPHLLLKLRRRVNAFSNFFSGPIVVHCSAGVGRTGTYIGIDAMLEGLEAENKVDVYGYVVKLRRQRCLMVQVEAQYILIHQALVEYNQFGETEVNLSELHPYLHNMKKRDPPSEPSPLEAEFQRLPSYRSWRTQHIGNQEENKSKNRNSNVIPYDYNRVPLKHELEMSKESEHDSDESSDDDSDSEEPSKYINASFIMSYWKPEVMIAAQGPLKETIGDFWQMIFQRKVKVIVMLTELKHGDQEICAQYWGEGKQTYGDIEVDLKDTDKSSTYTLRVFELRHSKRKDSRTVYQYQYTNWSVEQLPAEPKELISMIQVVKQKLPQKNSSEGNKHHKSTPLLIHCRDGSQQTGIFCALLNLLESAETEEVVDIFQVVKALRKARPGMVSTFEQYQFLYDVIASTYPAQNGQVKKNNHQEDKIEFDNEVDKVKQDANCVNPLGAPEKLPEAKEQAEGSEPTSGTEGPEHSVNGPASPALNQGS

[2] = target: T2, Tyrosine-protein phosphatase non-receptor type 1 (Homo sapiens, UniProt P18031); assay: Inhibitory concentration against PTP1B using lck as substrate
T2 sequence (P18031 whole entry): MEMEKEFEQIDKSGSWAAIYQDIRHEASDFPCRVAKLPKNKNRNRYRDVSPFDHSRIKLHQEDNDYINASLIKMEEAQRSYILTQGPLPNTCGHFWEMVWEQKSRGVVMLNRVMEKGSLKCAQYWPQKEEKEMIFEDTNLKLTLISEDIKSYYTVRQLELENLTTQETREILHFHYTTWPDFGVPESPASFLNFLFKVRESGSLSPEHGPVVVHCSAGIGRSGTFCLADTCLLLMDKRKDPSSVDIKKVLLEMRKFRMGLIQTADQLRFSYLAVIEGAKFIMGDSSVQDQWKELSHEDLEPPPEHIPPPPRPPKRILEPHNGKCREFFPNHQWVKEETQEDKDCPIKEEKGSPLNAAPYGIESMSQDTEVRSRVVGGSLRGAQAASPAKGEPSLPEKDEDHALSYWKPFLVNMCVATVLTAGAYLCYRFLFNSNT

[3] = test system: T-cell; assay: Cytotoxicity measured against human T-cells; type: functional
[4] = test system: T-cell; assay: In vitro inhibition of human T-cell proliferation; type: functional, cell-based
[5] = target: T1, Receptor-type tyrosine-protein phosphatase C; assay: Inhibitory concentration against CD45 protein-tyrosine phosphatase using lck-10 mer as substrate
[6] = target: Cathepsin S (Homo sapiens, UniProt P25774); assay: Inhibitory concentration against Cathepsin S
How it was run: (§1)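 Cysteine protease assays. Peptide substrates were CBZ-L-lysine p-nitrophenyl ester, Z-Phe-Arg-NH-Mec and Z-Val-Val-Arg-NH-Mec. Values are means of experiments run in triplicate, given in µM.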

[7] = target: Cathepsin B (Homo sapiens, UniProt P07858); assay: Inhibitory concentration against Cathepsin B; how it was run: as §1
[8] = target: Procathepsin L (Homo sapiens, UniProt P07711); assay: Inhibitory concentration against Cathepsin L; how it was run: as §1
[9] = target: T3, Tyrosine-protein phosphatase non-receptor type 13 (Homo sapiens, UniProt Q12923); assay: Inhibitory concentration against FAP-1 pNPP
[10] = target: T3, Tyrosine-protein phosphatase non-receptor type 13; assay: Inhibitory concentration against FAP-1 using lck-10 mer as substrate
[11] = target: T1, Receptor-type tyrosine-protein phosphatase C; assay: Inhibitory concentration against CD45 protein-tyrosine phosphatase pNPP

Sequence of Cathepsin S (P25774 whole entry): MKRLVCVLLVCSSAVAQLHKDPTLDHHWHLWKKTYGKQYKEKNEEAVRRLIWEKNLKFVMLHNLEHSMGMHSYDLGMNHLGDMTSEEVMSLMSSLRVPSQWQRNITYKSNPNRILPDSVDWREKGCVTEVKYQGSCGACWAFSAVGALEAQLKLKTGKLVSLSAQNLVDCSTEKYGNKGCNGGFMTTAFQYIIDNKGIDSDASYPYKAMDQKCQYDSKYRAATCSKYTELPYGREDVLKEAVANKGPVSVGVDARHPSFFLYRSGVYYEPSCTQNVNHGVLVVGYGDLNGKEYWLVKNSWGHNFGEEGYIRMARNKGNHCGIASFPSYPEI
T3 sequence (Q12923 whole entry): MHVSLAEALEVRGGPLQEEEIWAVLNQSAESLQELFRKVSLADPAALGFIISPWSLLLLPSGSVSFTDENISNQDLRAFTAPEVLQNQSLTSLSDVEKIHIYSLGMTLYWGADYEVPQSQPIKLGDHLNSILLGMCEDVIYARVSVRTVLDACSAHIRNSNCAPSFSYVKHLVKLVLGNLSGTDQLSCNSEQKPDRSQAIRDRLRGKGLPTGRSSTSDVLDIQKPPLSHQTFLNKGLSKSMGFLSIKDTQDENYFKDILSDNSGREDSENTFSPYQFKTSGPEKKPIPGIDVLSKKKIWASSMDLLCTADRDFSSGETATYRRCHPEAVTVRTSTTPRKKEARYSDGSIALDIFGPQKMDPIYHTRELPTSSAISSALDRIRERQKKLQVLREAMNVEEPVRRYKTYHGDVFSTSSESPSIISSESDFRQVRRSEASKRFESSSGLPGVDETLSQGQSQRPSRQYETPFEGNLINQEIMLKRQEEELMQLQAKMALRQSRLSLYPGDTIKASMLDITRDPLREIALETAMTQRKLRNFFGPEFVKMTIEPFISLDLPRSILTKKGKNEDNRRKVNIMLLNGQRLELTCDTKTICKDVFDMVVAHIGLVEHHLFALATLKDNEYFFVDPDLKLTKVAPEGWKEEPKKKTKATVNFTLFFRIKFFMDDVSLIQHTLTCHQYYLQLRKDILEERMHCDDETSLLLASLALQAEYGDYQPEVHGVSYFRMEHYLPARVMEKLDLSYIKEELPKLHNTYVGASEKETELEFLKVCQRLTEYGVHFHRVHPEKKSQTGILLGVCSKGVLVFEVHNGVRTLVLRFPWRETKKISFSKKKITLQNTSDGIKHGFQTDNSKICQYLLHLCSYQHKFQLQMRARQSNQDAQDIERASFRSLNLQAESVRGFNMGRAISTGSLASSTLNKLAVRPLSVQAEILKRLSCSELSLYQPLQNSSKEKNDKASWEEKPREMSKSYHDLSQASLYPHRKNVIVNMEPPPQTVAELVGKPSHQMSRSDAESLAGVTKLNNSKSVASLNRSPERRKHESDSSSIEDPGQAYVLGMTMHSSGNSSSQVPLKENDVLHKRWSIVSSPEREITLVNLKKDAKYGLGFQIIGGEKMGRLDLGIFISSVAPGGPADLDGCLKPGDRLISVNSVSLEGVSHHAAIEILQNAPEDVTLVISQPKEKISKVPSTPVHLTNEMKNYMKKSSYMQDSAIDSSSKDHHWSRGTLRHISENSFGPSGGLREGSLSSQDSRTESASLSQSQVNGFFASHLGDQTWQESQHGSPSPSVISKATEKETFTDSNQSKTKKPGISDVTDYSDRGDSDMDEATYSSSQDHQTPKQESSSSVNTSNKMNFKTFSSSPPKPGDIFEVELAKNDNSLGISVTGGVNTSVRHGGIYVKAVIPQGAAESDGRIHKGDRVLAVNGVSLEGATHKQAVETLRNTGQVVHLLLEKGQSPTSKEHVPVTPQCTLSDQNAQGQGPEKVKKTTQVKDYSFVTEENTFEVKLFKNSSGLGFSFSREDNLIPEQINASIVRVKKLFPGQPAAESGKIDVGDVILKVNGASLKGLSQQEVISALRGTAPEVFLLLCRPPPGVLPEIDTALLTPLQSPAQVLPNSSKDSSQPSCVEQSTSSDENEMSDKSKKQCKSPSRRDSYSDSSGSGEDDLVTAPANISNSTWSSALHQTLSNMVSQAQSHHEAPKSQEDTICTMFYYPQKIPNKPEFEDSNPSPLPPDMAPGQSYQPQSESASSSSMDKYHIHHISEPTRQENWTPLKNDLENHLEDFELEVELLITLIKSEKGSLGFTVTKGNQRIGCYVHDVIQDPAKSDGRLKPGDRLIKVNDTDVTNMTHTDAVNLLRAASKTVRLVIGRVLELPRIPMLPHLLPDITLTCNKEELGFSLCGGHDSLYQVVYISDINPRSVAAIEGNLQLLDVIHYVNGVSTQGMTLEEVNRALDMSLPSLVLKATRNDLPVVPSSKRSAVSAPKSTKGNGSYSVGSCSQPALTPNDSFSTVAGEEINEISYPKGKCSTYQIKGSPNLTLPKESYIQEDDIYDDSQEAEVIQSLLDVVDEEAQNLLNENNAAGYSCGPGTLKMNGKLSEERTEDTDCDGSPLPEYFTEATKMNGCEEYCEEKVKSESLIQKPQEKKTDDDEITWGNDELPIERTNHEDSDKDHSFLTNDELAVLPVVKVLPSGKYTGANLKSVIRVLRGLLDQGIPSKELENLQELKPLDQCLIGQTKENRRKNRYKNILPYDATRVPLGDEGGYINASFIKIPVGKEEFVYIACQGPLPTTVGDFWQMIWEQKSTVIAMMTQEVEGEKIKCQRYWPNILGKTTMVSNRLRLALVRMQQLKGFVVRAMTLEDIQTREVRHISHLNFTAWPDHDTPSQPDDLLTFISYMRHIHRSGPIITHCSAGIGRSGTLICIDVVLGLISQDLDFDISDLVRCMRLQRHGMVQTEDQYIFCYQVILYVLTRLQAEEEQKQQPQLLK
Sequence of Procathepsin L (P07711 whole entry): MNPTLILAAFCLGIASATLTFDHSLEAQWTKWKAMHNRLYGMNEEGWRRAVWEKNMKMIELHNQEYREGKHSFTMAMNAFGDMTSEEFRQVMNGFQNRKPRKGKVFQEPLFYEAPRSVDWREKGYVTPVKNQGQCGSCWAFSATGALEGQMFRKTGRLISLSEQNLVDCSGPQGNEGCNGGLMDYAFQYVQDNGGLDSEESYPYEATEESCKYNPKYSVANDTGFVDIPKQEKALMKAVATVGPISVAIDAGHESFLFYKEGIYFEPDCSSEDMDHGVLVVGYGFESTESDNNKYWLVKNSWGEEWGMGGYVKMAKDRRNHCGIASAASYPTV

IC50 [1]	IC50 [2]	SMILES	CC50 [3]	IC50 [4]	other results
> 30 µM	–	O=C1C=C(Nc2ccccc2)c2ccccc2C1=O	–	–	–
1.2 µM	> 30 µM	O=C(Nc1ccc2c(c1)-c1ccccc1C(=O)C2=O)c1ccccc1F	15 µM	2.9 µM	IC50 [5]: 5.8 µM
–	> 30 µM	O=C1C(=O)c2ccoc2-c2ccccc21	3.5 µM	–	–
0.6 µM	–	CC(C)(C)OC(=O)CNC(=O)c1ccc2c(c1)-c1ccccc1C(=O)C2=O	3.2 µM	0.32 µM	–
1.1 µM	–	CC(=O)NC(CCC(N)=O)C(=O)N[C@@H](CC(=O)Nc1ccc2c(c1)C(=O)C(=O)c1ccccc1-2)C(=O)O (some centres not stated)	–	> 30 µM	–
–	> 30 µM	CC(C)(C)C(=O)Nc1ccc2c(c1)C(=O)C(=O)c1ccccc1-2	3.5 µM	–	IC50 [6]: 0.4 µM; IC50 [7]: > 10 µM; IC50 [8]: 0.5 µM; IC50 [9]: 7 µM; IC50 [10]: > 30 µM; IC50 [5]: 3.8 µM
–	–	COC(=O)CCCCCCC(=O)Nc1ccc2c(c1)C(=O)C(=O)c1ccccc1-2	14 µM	–	IC50 [6]: > 10 µM; IC50 [7]: > 10 µM; IC50 [8]: > 10 µM; IC50 [9]: 9.9 µM; IC50 [10]: > 30 µM
–	16 µM	COc1ccccc1-c1ccc2c(c1)C(=O)C(=O)c1ccccc1-2	9.5 µM	–	IC50 [5]: > 30 µM
0.4 µM	–	O=C1C(=O)c2cc(Br)ccc2-c2ccccc21	5 µM	0.6 µM	–
0.8 µM	18 µM	O=C1C(=O)c2cc(-c3ccccc3F)ccc2-c2ccccc21	8.4 µM	–	IC50 [5]: > 30 µM
–	18 µM	O=C(COCc1ccccc1)Nc1ccc2c(c1)C(=O)C(=O)c1ccccc1-2	14 µM	1 µM	–
–	–	COC(=O)CCC(=O)Nc1ccc2c(c1)C(=O)C(=O)c1cc(NC(=O)CCC(=O)OC)ccc1-2	7 µM	–	IC50 [6]: > 10 µM; IC50 [7]: > 10 µM; IC50 [8]: 5.4 µM; IC50 [9]: 12 µM; IC50 [10]: > 30 µM; IC50 [5]: 2.9 µM
> 30 µM	–	O=C1C=C(NCCCN2CCCCC2)c2ccccc2C1=O	–	–	–
5.4 µM	–	O=C1C(=O)c2cc(NC(=O)c3c(Cl)cc(Cl)cc3Cl)ccc2-c2ccccc21	12 µM	1.3 µM	–
–	–	N=C(N)NCCC[C@H](NC(=O)c1ccc2c(c1)C(=O)C(=O)c1ccccc1-2)C(=O)N[C@@H](CCCNC(=N)N)C(=O)N1CCC[C@H]1C(=O)N[C@@H](CCCNC(=N)N)C(=O)NCC(=O)O (Phenanthrenequinone2carbonyl-RRPRG-OH)	> 30 µM	21 µM	–
> 30 µM	–	O=C(O)CC/N=C1\C=C(O)C(=O)c2ccccc21	–	–	–
–	–	O=C1C=Cc2ccc(O)cc2C1=O	> 30 µM	> 30 µM	–

IC50 [1]	IC50 [2]	SMILES	CC50 [3]	IC50 [4]	other results
–	> 30 µM	O=C1C(=O)c2cccnc2-c2ccccc21	2.4 µM	0.2 µM	IC50 [11]: 1.4 µM; IC50 [6]: 0.4 µM; IC50 [7]: > 10 µM; IC50 [8]: 0.6 µM; IC50 [9]: 14 µM; IC50 [10]: > 30 µM; IC50 [5]: 3.1 µM
–	–	N=C(N)NCCC[C@H](NC(=O)[C@@H]1CCCN1C(=O)[C@H](CCC(=O)O)NC(=O)[C@H](CCC(=O)O)NC(=O)c1ccc2c(c1)C(=O)C(=O)c1ccccc1-2)C(=O)NCC(=O)O (Phenanthrenequinone2carbonyl-EEPRG-OH)	> 30 µM	16 µM	–
–	–	N=C(N)NCCC[C@H](NC(=O)c1ccc2c(c1)C(=O)C(=O)c1ccccc1-2)C(=O)N[C@@H](CCCNC(=N)N)C(=O)N1CCC[C@H]1C(=O)N[C@@H](CCC(=O)O)C(=O)NCC(=O)O (Phenanthrenequinone2carbonyl-RRPEG-OH)	> 30 µM	11 µM	–
0.7 µM	–	COC(=O)CCCCCCC(=O)Nc1ccc2c(c1)-c1ccccc1C(=O)C2=O	28 µM	1.3 µM	–
–	18 µM	O=C(Nc1ccc2c(c1)C(=O)C(=O)c1ccccc1-2)c1ccccc1F	20 µM	3.1 µM	IC50 [11]: 0.6 µM; IC50 [6]: 9 µM; IC50 [7]: > 10 µM; IC50 [8]: 0.4 µM; IC50 [9]: 0.6 µM; IC50 [10]: 20 µM; IC50 [5]: 11 µM
–	–	N=C(N)NCCC[C@H](NC(=O)c1ccc2c(c1)C(=O)C(=O)c1ccccc1-2)C(=O)N[C@@H](CCC(=O)O)C(=O)N1CCC[C@H]1C(=O)N[C@@H](CCC(=O)O)C(=O)NCC(=O)O (Phenanthrenequinone2carbonyl-REPEG-OH)	> 30 µM	5 µM	–
–	–	N=C(N)NCCC[C@H](NC(=O)c1ccc2c(c1)C(=O)C(=O)c1ccccc1-2)C(=O)NCC(=O)N1CCC[C@H]1C(=O)N[C@@H](CCC(=O)O)C(=O)NCC(=O)O (Phenanthrenequinone2carbonyl-RGPEG-OH)	> 30 µM	3.3 µM	–
–	–	O=C1C=C(c2cccc([N+](=O)[O-])c2)c2ccccc2C1=O	4 µM	0.4 µM	–
–	–	O=C1C=Cc2ccccc2C1=O [1,2-NAPHTHOQUINONE]	> 30 µM	7 µM	–
–	19 µM	O=C1C(=O)c2cc(-c3cc4ccccc4o3)ccc2-c2ccccc21	3.6 µM	–	IC50 [5]: > 30 µM
–	–	N=C(N)NCCC[C@H](NC(=O)[C@@H]1CCCN1C(=O)[C@H](CCCNC(=N)N)NC(=O)[C@H](CCC(=O)O)NC(=O)c1ccc2c(c1)C(=O)C(=O)c1ccccc1-2)C(=O)NCC(=O)O (Phenanthrenequinone2carbonyl-ERPRG-OH)	> 30 µM	19 µM	–
–	> 30 µM	CC(C)(C)OC(=O)CNC(=O)c1ccc2c(c1)C(=O)C(=O)c1ccccc1-2	10 µM	0.4 µM	–
–	–	COC(=O)CCC(=O)Nc1cccc2c1C(=O)C(=O)c1ccccc1-2	9 µM	0.5 µM	IC50 [7]: > 10 µM; IC50 [9]: 4.4 µM; IC50 [10]: > 30 µM
0.8 µM	> 30 µM	CCCC(=O)Nc1ccc2c(c1)-c1ccccc1C(=O)C2=O	9.1 µM	0.8 µM	IC50 [5]: 5.2 µM
0.9 µM	–	N=C(N)NCCC[C@H](NC(=O)c1ccc2c(c1)C(=O)C(=O)c1ccccc1-2)C(=O)N[C@@H](CCC(=O)O)C(=O)N1CCC[C@H]1C(=O)N[C@@H](CCCNC(=N)N)C(=O)N[C@@H](CCC(=O)O)C(=O)O (Phenanthrenequinone2carbonyl-REPRE-OH)	> 30 µM	20 µM	–
–	–	O=C(O)CC[C@H](NC(=O)c1ccc2c(c1)C(=O)C(=O)c1ccccc1-2)C(=O)NCC(=O)N1CCC[C@H]1C(=O)N[C@@H](CCC(=O)O)C(=O)NCC(=O)O (Phenanthrenequinone2carbonyl-EGPEG-OH)	> 30 µM	8.8 µM	–

SMILES	IC50 [1]	IC50 [2]	CC50 [3]	IC50 [4]	other results
O=C1C(=O)c2cccc([N+](=O)[O-])c2-c2ccc([N+](=O)[O-])cc21	> 30 µM	–	> 30 µM	> 30 µM	–
CC(=O)N[C@@H](CCC(=O)O)C(=O)NCC(=O)N[C@@H](CCC(N)=O)C(=O)N[C@@H](CC(=O)Nc1ccc2c(c1)C(=O)C(=O)c1ccccc1-2)C(=O)O (Ac-EGQD(X1)-OH)	1.5 µM	–	–	> 30 µM	–
O=C1C(=O)c2ccccc2-c2ccccc21 [9,10-PHENANTHRENEQUINONE]	–	> 30 µM	1.3 µM	0.3 µM	–
